Laboratory results taken from ChEMBL document CHEMBL3351777, “Further studies on pyrazolo[1',5':1,6]pyrimido[4,5-d]pyridazin-4(3H)-ones as potent and selective human A1 adenosine receptor antagonists” (Eur J Med Chem, 2015).
Activity calls are given as the source filed them. The calls are words filed in the database; no cut-off is given here.

Columns and labels:
[1] = molecular target: T1, Adenosine receptor A1 (Homo sapiens, UniProt P30542); test: Displacement of [3H]DPCPX from human adenosine A1 receptor expressed in CHO cells after 120 mins; assay type: cell-based
T1 sequence (P30542 whole entry): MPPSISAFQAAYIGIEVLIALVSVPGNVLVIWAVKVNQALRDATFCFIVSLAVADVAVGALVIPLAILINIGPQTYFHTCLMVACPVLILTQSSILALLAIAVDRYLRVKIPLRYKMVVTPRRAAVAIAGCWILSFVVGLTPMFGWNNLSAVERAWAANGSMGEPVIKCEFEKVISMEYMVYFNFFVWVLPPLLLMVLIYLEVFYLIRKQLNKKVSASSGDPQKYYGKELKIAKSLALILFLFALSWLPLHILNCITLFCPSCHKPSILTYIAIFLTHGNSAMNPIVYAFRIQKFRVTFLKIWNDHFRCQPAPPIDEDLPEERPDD

[2] = species on record: Mus musculus; test: Toxicity in Swiss albino mouse assessed as change in gross behavior by rotarod test relative to control; assay type: organism-based; settings: in vivo
Method in brief: (§1)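 Male Swiss albino mice on the rota-rod, counting falls from the rotating rod at the doses used in passive avoidance. Compared with saline- and CMC-treated mice.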

[3] = species on record: Mus musculus; test: Toxicity in Swiss albino mouse assessed as change in motor coordination by measuring number of falls from the rotating rod by rotarod test relative to control; assay type: organism-based; settings: in vivo; method in brief: as §1
[4] = molecular target: T2, Adenosine receptor A2a (Homo sapiens, UniProt P29274); test: Displacement of [3H]NECA from human adenosine A2A receptor expressed in CHO cells after 120 mins; assay type: cell-based
T2 sequence (P29274 whole entry): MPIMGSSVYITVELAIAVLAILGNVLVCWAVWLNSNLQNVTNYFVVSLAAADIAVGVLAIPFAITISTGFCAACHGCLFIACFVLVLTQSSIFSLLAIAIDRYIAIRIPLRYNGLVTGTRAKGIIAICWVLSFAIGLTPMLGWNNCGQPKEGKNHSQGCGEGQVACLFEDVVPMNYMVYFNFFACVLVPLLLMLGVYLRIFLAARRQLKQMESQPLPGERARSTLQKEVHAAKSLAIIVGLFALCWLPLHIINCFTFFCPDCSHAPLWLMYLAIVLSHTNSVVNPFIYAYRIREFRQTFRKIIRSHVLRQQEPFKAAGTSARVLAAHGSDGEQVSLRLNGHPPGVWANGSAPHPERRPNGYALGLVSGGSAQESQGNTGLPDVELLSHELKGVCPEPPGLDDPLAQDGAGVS

[5] = molecular target: T3, Adenosine receptor A3 (Homo sapiens, UniProt P0DMS8); test: Displacement of [125I]AB-MECA from human adenosine A3 receptor expressed in CHO cells after 120 mins; assay type: cell-based
T3 sequence (P0DMS8 whole entry): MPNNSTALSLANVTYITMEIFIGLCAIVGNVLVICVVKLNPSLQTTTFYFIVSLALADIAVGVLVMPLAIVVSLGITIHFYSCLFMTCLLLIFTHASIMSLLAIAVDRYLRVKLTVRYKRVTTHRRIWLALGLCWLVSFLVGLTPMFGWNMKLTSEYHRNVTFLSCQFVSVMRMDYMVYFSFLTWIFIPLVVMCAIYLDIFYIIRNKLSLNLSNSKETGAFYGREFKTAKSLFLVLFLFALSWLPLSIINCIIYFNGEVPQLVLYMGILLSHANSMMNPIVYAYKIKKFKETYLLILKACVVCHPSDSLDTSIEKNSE

[6] = molecular target: T4, Adenosine receptor A3 (Homo sapiens) (UniProt P0DMS8); test: Displacement of [125I]AB-MECA from human adenosine A3 receptor expressed in CHO cells at 10 uM after 120 mins; assay type: cell-based
T4 sequence (whole entry): T3 sequence (P0DMS8 whole entry)

[7] = molecular target: T5, Adenosine receptor A1 (Homo sapiens) (UniProt P30542); test: Displacement of [3H]DPCPX from human adenosine A1 receptor expressed in CHO cells at 10 uM after 120 mins; assay type: cell-based
T5 sequence (whole entry): T1 sequence (P30542 whole entry)

[8] = molecular target: T2, Adenosine receptor A2a; test: Displacement of [3H]NECA from human adenosine A2A receptor expressed in CHO cells at 10 uM after 120 mins; assay type: cell-based
[9] = test system: Mus musculus; test: Antiamnesic activity in Swiss albino mouse CPA-induced amnesia model assessed as time taken to enter dark compartment during training session at 3 mg/kg, ip administered 30 mins prior to session by passive avoidance test (reference value: 16.6 +/- 4.1 secs); assay type: functional; settings: route intraperitoneal
[10] = test system: Mus musculus; test: Antiamnesic activity in Swiss albino mouse CPA-induced amnesia model assessed as time taken to enter dark compartment during retention session at 3 mg/kg, ip administered 30 mins prior to session by passive avoidance test (reference value: 61.2 +/- 9.0 secs); assay type: functional; settings: route intraperitoneal
[11] = molecular target: T1, Adenosine receptor A1; test: Antagonist activity at human recombinant adenosine A1 receptor expressed in CHO cells assessed as inhibition of NECA-induced cAMP accumulation after 15 mins by liquid scintillation spectrometry; assay type: functional, cell-based
Method in brief: (§2)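 Human A1-transfected CHO cells, preincubated 15 min at 37 °C with ADA (1 U/mL) and Ro20-1724 (20 μM). Cells received 1 μM forskolin plus 100 nM NECA, with or without compound (1 nM–10 μM), for 15 min. Stopped with 0.4 N HCl and neutralized with KOH. cAMP was measured by [3H]cAMP (2 nM) binding-protein competition, 150 min at 0 °C, with filtration and scintillation counting. Levels are % of forskolin (100%). Mean ± SEM of ≥3 experiments in duplicate.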

[12] = molecular target: T5, Adenosine receptor A1 (Homo sapiens); test: Antagonist activity at human recombinant adenosine A1 receptor expressed in CHO cells assessed as inhibition of NECA-induced cAMP accumulation at 1 nM to 10 uM after 15 mins by liquid scintillation spectrometry; assay type: functional, cell-based; method in brief: as §2
[13] = molecular target: T6, Adenosine receptor A2b (Homo sapiens) (UniProt P29275); test: Agonist activity at human recombinant adenosine A2B receptor expressed in CHO cells assessed as cAMP accumulation at 10 uM after 15 mins by liquid scintillation spectrometry (reference value: 50%); assay type: functional, cell-based
T6 sequence (whole entry): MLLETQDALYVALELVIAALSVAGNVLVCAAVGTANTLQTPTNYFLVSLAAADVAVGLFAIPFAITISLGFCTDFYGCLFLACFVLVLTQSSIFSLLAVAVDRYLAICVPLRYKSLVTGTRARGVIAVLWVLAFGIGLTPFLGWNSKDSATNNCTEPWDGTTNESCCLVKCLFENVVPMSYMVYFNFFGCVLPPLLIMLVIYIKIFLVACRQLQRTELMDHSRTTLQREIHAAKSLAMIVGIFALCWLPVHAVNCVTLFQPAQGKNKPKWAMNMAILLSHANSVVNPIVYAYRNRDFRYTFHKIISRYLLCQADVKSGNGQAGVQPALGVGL
Method in brief: (§3)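 CHO cells expressing human A2B receptor, plated about 30000 per well and used after 24 h. Preincubated 15 min at 37 °C in DMEM with ADA (1 U/mL) and Ro20-1724 (20 μM). Compound at 10 μM was tested alone or with an EC50 concentration of NECA determined the same day. cAMP was measured by [3H]cAMP competition with bovine adrenal binding protein. Output is % of cAMP production versus agonist maximal effect.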

[14] = molecular target: T6, Adenosine receptor A2b (Homo sapiens); test: Antagonist activity at human recombinant adenosine A2B receptor expressed in CHO cells assessed as inhibition of NECA-induced cAMP accumulation at 10 uM after 15 mins by liquid scintillation spectrometry; assay type: functional, cell-based; set-up: scale not given: the % may be the effect or the level left; method in brief: as §3

Compound: O=c1c2ncn3nc(-c4ccccc4)cc3c2c(C2CCCC2)nn1Cc1ccccc1
- Ki [1]: 32.3 nM
- Activity [2]: Non-toxic
- Activity [3]: Non-toxic
- Ki [4]: 75.5 nM
- Ki [5]: 64 nM

Compound: O=c1c2ncn3nc(-c4ccccc4)cc3c2c(-c2ccsc2)nn1Cc1ccccc1
- Activity [2]: Non-toxic
- Activity [3]: Non-toxic
- inhibition [6]: 24%
- Ki [4]: 69.2 nM
- inhibition [7]: 26%

Compound: CCc1nc2c(=O)n(Cc3ccccc3)nc(-c3ccsc3)c2c2cc(-c3ccccc3)nn12
- Activity [2]: Non-toxic
- Activity [3]: Non-toxic
- inhibition [6]: 36%
- inhibition [7]: 5%
- inhibition [8]: 41%

Compound: CCc1nc2c(=S)n(Cc3ccccc3)nc(C3CCCC3)c2c2cc(-c3ccccc3)nn12
- Ki [1]: 4.7 nM
- Activity [2]: Non-toxic
- Activity [3]: Non-toxic
- inhibition [6]: 24%
- inhibition [8]: 35%

Compound: Cc1nc2c(=S)n(Cc3ccccc3)nc(C3CCCCC3)c2c2cc(-c3ccccc3)nn12
- Activity [2]: Non-toxic
- Activity [3]: Non-toxic
- inhibition [6]: 30%
- inhibition [7]: 33%
- inhibition [8]: 0%

Compound: S=c1c2ncn3nc(-c4ccccc4)cc3c2c(C2CCCC2)nn1Cc1ccccc1
- Ki [1]: 12.9 nM
- Activity [2]: Non-toxic
- Activity [3]: Non-toxic
- inhibition [6]: 54%
- inhibition [8]: 37%

Compound: CCCn1c(=O)c2[nH]c(C3CCCC3)nc2n(CCC)c1=O [1,3-DIPROPYL-8-CYCLOPENTYLXANTHINE [DPCPX]]
- Time [9]: 0.275 min
- Time [10]: 1.53 min

Compound: O=c1c2ncn3nc(-c4ccccc4)cc3c2c(-c2ccc(Cl)cc2)nn1Cc1ccccc1
- Activity [2]: Non-toxic
- Activity [3]: Non-toxic
- inhibition [6]: 31%
- inhibition [7]: 26%
- inhibition [8]: 56%

Compound: Cc1nc2c(=O)n(Cc3ccccc3)nc(C3CCCC3)c2c2cc(-c3ccccc3)nn12
- Ki [1]: 6.2 nM
- Activity [2]: Non-toxic
- Activity [3]: Non-toxic
- IC50 [11]: 5.1 nM
- inhibition [6]: 41%
- inhibition [8]: 53%

Compound: Cc1nc2c(=O)n(Cc3ccccc3)nc(-c3ccc(Cl)cc3)c2c2cc(-c3ccccc3)nn12
- Activity [2]: Non-toxic
- Activity [3]: Non-toxic
- inhibition [6]: 25%
- inhibition [7]: 24%
- inhibition [8]: 28%

Compound: O=c1c2ncn3nc(-c4ccccc4)cc3c2c(C2CCCCC2)nn1Cc1ccccc1
- Ki [1]: 172 nM
- Activity [2]: Non-toxic
- Activity [3]: Non-toxic
- Ki [5]: 308 nM
- inhibition [8]: 56%

Compound: CCc1nc2c(=O)n(Cc3ccccc3)nc(-c3cccs3)c2c2cc(-c3ccccc3)nn12
- Activity [12]: inactive
- Activity [2]: Non-toxic
- Activity [3]: Non-toxic
- inhibition [6]: 30%
- inhibition [7]: 16%
- inhibition [8]: 65%

Compound: CCc1nc2c(=O)n(Cc3ccccc3)nc(C3CCCC3)c2c2cc(-c3ccccc3)nn12
- Ki [1]: 3.5 nM
- Activity [2]: Non-toxic
- Activity [3]: Non-toxic
- inhibition [6]: 43%
- Ki [4]: 662 nM

Compound: O=c1c2ncn3nc(-c4ccccc4)cc3c2c(-c2cccnc2)nn1Cc1ccccc1
- Activity [2]: Non-toxic
- Activity [3]: Non-toxic
- inhibition [6]: 21%

Compound: S=c1c2ncn3nc(-c4ccccc4)cc3c2c(C2CCCCC2)nn1Cc1ccccc1
- Ki [1]: 9.5 nM
- Activity [2]: Non-toxic
- Activity [3]: Non-toxic
- inhibition [6]: 31%
- Activity [13]: 4.8%
- inhibition [8]: 8%
- Activity [14]: 58.9%

Compound: CCc1nc2c(=O)n(Cc3ccccc3)nc(C3CCCCC3)c2c2cc(-c3ccccc3)nn12
- Ki [1]: 15.2 nM
- Activity [2]: Non-toxic
- Activity [3]: Non-toxic
- inhibition [6]: 40%
- inhibition [8]: 0%

Compound: Cc1nc2c(=O)n(Cc3ccccc3)nc(-c3ccsc3)c2c2cc(-c3ccccc3)nn12
- Activity [2]: Non-toxic
- Activity [3]: Non-toxic
- inhibition [6]: 37%
- inhibition [7]: 8%
- inhibition [8]: 57%

Compound: CCc1nc2c(=O)n(Cc3ccccc3)nc(-c3ccc(Cl)cc3)c2c2cc(-c3ccccc3)nn12
- Activity [12]: inactive
- Activity [2]: Non-toxic
- Activity [3]: Non-toxic
- inhibition [6]: 51%
- inhibition [7]: 35%
- inhibition [8]: 10%

Compound: Cc1nc2c(=S)n(Cc3ccccc3)nc(C3CCCC3)c2c2cc(-c3ccccc3)nn12
- Activity [2]: Non-toxic
- Activity [3]: Non-toxic
- inhibition [6]: 13%
- inhibition [7]: 51%
- inhibition [8]: 18%

Compound: CCc1nc2c(=S)n(Cc3ccccc3)nc(C3CCCCC3)c2c2cc(-c3ccccc3)nn12
- Activity [2]: Non-toxic
- Activity [3]: Non-toxic
- inhibition [6]: 42%
- inhibition [8]: 0%

Compound: Cc1nc2c(=O)n(Cc3ccccc3)nc(C3CCCCC3)c2c2cc(-c3ccccc3)nn12
- Ki [1]: 9.5 nM
- Activity [2]: Non-toxic
- Activity [3]: Non-toxic
- inhibition [6]: 35%
- Activity [13]: 2.1%
- inhibition [8]: 7%
- Activity [14]: 57.8%

Compound: Cc1nc2c(=O)n(Cc3ccccc3)nc(-c3cccs3)c2c2cc(-c3ccccc3)nn12
- Activity [2]: Non-toxic
- Activity [3]: Non-toxic
- inhibition [6]: 15%
- Ki [4]: 2600 nM
- inhibition [7]: 21%

Compound: O=c1c2ncn3nc(-c4ccccc4)cc3c2c(-c2cccs2)nn1Cc1ccccc1
- Activity [2]: Non-toxic
- Activity [3]: Non-toxic
- inhibition [6]: 16%
- Ki [4]: 51 nM
- inhibition [7]: 45%
